In ChEMBL document CHEMBL4680287, “Ibrexafungerp: An orally active β-1,3-glucan synthesis inhibitor” (Bioorg Med Chem Lett, 2021):
In brackets after ≈: the same amount, converted by molar mass.

What was measured:
Candida albicans [1] = test: Antifungal activity against Candida albicans MY1055 assessed as fungal growth inhibition in presence of 50% mouse serum; assay type: functional; details: read-out: MIC100
Method in brief: (§1)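 Broth microdilution per CLSI protocols in RPMI medium. Read-out is the MIC, the lowest concentration completely inhibiting fungal growth. Run without serum and with added serum.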

Nakaseomyces glabratus [2] = test: Antifungal activity against Candida glabrata MY1381 assessed as fungal growth inhibition; assay type: functional; details: read-out: MIC100
Candida albicans [3] = test: Antifungal activity against Candida albicans MY1055 infected in DBA/2 mouse model of disseminated candidiasis assessed as reduction in fungal burden in kidney by measuring log change in colony forming units at 6.25 mg/kg, po bid for 7 days by TOKA; assay type: functional; details: time 7 day
Method in brief: (§2)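 Murine disseminated candidiasis model (TOKA) in mice challenged with C. albicans MY1055 at 2.44 x 10^4 CFU/mouse. Dosed PO, or IP where stated. Kidneys collected aseptically 7 days after challenge and CFUs/g counted. Change in log CFU/g is relative to sham-treated controls; significance by two-tailed t test. Clearance is the percentage of kidneys below the detection limit.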

Candida albicans [4] = test: Antifungal activity against Candida albicans MY1055 infected in ip dosed DBA/2 mouse model of disseminated candidiasis assessed as reduction in fungal burden in kidney administered bid for 7 days by TOKA; assay type: functional; details: 168 h, time 7 day; method in brief: as §2
[5] = Dose normalized AUC in po dosed dog; assay type: ADME, organism-based, Canis lupus familiaris; details: in vivo
Nakaseomyces glabratus [6] = test: Antifungal activity against Candida glabrata MY1381 assessed as reduction in fungal growth; assay type: functional
[7] = Half life in mouse; assay type: ADME, organism-based; details: in vivo
Pichia kudriavzevii [8] = test: Antifungal activity against Candida krusei ATCC 6258 assessed as reduction in fungal growth; assay type: functional
[9] = Clearance in rat; assay type: ADME; details: in vivo
Candida albicans [10] = test: Antifungal activity against Candida albicans MY1055 infected in DBA/2 mouse model of disseminated candidiasis assessed as reduction in fungal burden in kidney by measuring log change in colony forming units at 12.5 mg/kg, po bid for 7 days by TOKA; assay type: functional; details: time 7 day; method in brief: as §2
Pichia kudriavzevii [11] = test: Antifungal activity against Candida krusei ATCC 6258 assessed as fungal growth inhibition; assay type: functional; details: read-out: MIC100
Aspergillus fumigatus [12] = test: Antifungal activity against Aspergillus fumigatus MF5668 infected in ip dosed DBA/2N mouse assessed as 50% mouse survival administered bid administered for 7 days starting from 15 to 30 mins post infection and measured up to 21 days; details: 168 h
[13] = Clearance in mouse; assay type: ADME, organism-based; details: in vivo
Aspergillus fumigatus [14] = test: Antifungal activity against Aspergillus fumigatus MF5668 infected in DBA/2N mouse assessed as mean survival time at 6.25 mg/kg, ip bid administered for 7 days starting from 15 to 30 mins post infection and measured up to 21 days; assay type: functional; details: time 7 day
Method in brief: (§3)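 DBA/2N mice were challenged IV with A. fumigatus MF5668 at 6.7 x 10^5 CFU/mouse, then dosed IP twice daily for 7 days. Survival was followed over a 21-day model, and mean survival time in days was recorded per dose group. A sham-treated control group was run alongside.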

Aspergillus fumigatus [15] = test: Antifungal activity against Aspergillus fumigatus MF5668 infected in DBA/2N mouse assessed as mouse survival at 3.125 mg/kg, ip bid administered for 7 days starting from 15 to 30 mins post infection and measured up to 21 days relative to control; assay type: functional; details: 168 h, time 7 day
Method in brief: (§4)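 DBA/2N mice were infected IV with A. fumigatus MF5668 (6.7 x 10^5 CFU/mouse) and treated IP bid for 7 days. Percent survival per dose group was scored at the end of the 21-day survival model and compared with the sham-treated control group.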

Candida albicans [16] = test: Antifungal activity against Candida albicans MY1055 infected in DBA/2 mouse model of disseminated candidiasis assessed as reduction in fungal burden in kidney by measuring log change in colony forming units at 25 mg/kg, po bid for 7 days by TOKA; assay type: functional; details: time 7 day; method in brief: as §2
Candida parapsilosis [17] = test: Antifungal activity against Candida parapsilosis ATCC 22019 assessed as reduction in fungal growth; assay type: functional; details: Lodderomyces parapsilosis
Aspergillus fumigatus [18] = test: Antifungal activity against Aspergillus fumigatus MF5668 assessed inhibition of fungal growth by measuring morphological changes in presence of 50% human serum measured after 24 hrs by microscopy; assay type: functional; details: read-out: MEC
Method in brief: (§5)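 Microdilution per CLSI protocols in RPMI medium. Read-out is the minimum effective concentration (MEC). Run without serum and with 50% human serum.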

[19] = Oral bioavailability in mouse; assay type: ADME, organism-based; details: in vivo
Method in brief: (§6)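 Oral bioavailability calculated as oral AUC normalized to the IV dose, divided by the IV AUC.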

[20] = Half life in rat; assay type: ADME; details: in vivo
[21] = Oral bioavailability in rat; assay type: ADME, organism-based; details: in vivo; method in brief: as §6
Candida albicans [22] = test: Antifungal activity against Candida albicans MY1055 assessed as fungal growth inhibition measured after 24 hrs in presence of 50% mouse serum by liquid microdilution method; assay type: functional; method in brief: as §1
[23] = Oral bioavailability in dog; assay type: ADME, organism-based, Canis lupus familiaris; details: in vivo; method in brief: as §6
[24] = Inhibition of beta-1,3-glucan synthase in Candida albicans MY1055 microsomal membrane assessed as inhibition of TCA-insoluble material formation using UDP-[3H]-glucose as substrate incubated for 2 hrs in presence of GTP by radioactivity-based assay; assay type: microsomes, Microsome
Method in brief: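 GS IC50 measured using Candida albicans MY1055 microsomal membrane fragments as the enzyme source.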

[25] = Clearance in rhesus monkey; assay type: ADME, Macaca mulatta; details: in vivo
[26] = Half life in rhesus monkey; assay type: ADME, Macaca mulatta; details: in vivo
Aspergillus fumigatus [27] = test: Antifungal activity against Aspergillus fumigatus MF5668 infected in DBA/2N mouse assessed as mean survival time at 3.125 mg/kg, ip bid administered for 7 days starting from 15 to 30 mins post infection and measured up to 21 days; assay type: functional; details: time 7 day; method in brief: as §3
Candida tropicalis [28] = test: Antifungal activity against Candida tropicalis MY1012 assessed as fungal growth inhibition; assay type: functional; details: read-out: MIC100
Candida albicans [29] = test: Antifungal activity against Candida albicans MY1055 assessed as reduction in fungal growth; assay type: functional; method in brief: as §1
Candida albicans [30] = test: Antifungal activity against Candida albicans MY1055 assessed as fungal growth inhibition measured after 24 hrs by liquid microdilution method; assay type: functional; method in brief: as §1
Aspergillus fumigatus [31] = test: Antifungal activity against Aspergillus fumigatus MF5668 infected in DBA/2N mouse assessed as mouse survival at 1.56 mg/kg, ip bid administered for 7 days starting from 15 to 30 mins post infection and measured up to 21 days relative to control; assay type: functional; details: 168 h, time 7 day; method in brief: as §4
Clavispora lusitaniae [32] = test: Antifungal activity against Clavispora lusitaniae MY1396 assessed as fungal growth inhibition; assay type: functional; details: read-out: MIC100
Candida parapsilosis [33] = test: Antifungal activity against Candida parapsilosis ATCC 22019 assessed as fungal growth inhibition; assay type: functional; details: Lodderomyces parapsilosis, read-out: MIC100
[34] = Clearance in dog; assay type: ADME, Canis lupus familiaris; details: in vivo
Candida tropicalis [35] = test: Antifungal activity against Candida tropicalis MY1012 assessed as reduction in fungal growth; assay type: functional
Aspergillus fumigatus [36] = test: Antifungal activity against Aspergillus fumigatus MF5668 infected in DBA/2N mouse assessed as mouse survival at 6.25 mg/kg, ip bid administered for 7 days starting from 15 to 30 mins post infection and measured up to 21 days relative to control; assay type: functional; details: 168 h, time 7 day; method in brief: as §4
[37] = Dose normalized AUC in po dosed mouse; assay type: ADME, organism-based; details: in vivo
[38] = Dose normalized AUC in po dosed rat; assay type: ADME, organism-based; details: in vivo
Candida albicans [39] = test: Antifungal activity against Candida albicans MY1055 infected in DBA/2 mouse model of disseminated candidiasis assessed as reduction in fungal burden in kidney by measuring log change in colony forming units at 12.5 mg/kg, ip bid for 7 days by TOKA; assay type: functional; details: time 7 day; method in brief: as §2
Aspergillus fumigatus [40] = test: Antifungal activity against Aspergillus fumigatus MF5668 infected in DBA/2N mouse assessed as mouse survival at 12.5 mg/kg, ip bid administered for 7 days starting from 15 to 30 mins post infection and measured up to 21 days relative to control; assay type: functional; details: 168 h, time 7 day; method in brief: as §4
Aspergillus fumigatus [41] = test: Antifungal activity against Aspergillus fumigatus MF5668 infected in DBA/2N mouse assessed as mean survival time at 12.5 mg/kg, ip bid administered for 7 days starting from 15 to 30 mins post infection and measured up to 21 days; assay type: functional; details: time 7 day; method in brief: as §3
Aspergillus fumigatus [42] = test: Antifungal activity against Aspergillus fumigatus MF5668 infected in ip dosed DBA/2N mouse assessed as 90% mouse survival administered bid administered for 7 days starting from 15 to 30 mins post infection and measured up to 21 days; assay type: functional; details: 168 h, time 7 day
Candida albicans [43] = test: Antifungal activity against Candida albicans MY1055 assessed as reduction in fungal growth in presence of 50% mouse serum; assay type: functional; method in brief: as §1
Aspergillus fumigatus [44] = test: Antifungal activity against Aspergillus fumigatus MF5668 infected in DBA/2N mouse assessed as mean survival time at 1.56 mg/kg, ip bid administered for 7 days starting from 15 to 30 mins post infection and measured up to 21 days; assay type: functional; details: time 7 day; method in brief: as §3
Aspergillus fumigatus [45] = test: Antifungal activity against Aspergillus fumigatus MF5668 assessed inhibition of fungal growth by measuring morphological changes measured after 24 hrs by microscopy; assay type: functional; details: read-out: MEC; method in brief: as §5
[46] = Half life in dog; assay type: ADME, Canis lupus familiaris; details: in vivo
Clavispora lusitaniae [47] = test: Antifungal activity against Clavispora lusitaniae MY1396 assessed as reduction in fungal growth; assay type: functional
[48] = Oral bioavailability in rhesus monkey; assay type: ADME, organism-based, Macaca mulatta; details: in vivo; method in brief: as §6
[49] = Dose normalized AUC in po rhesus monkey; assay type: ADME, organism-based, Macaca mulatta; details: in vivo

## CC(C)[C@@H](C)[C@@]1(C)CC[C@]2(C)[C@H]3CC[C@@H]4[C@@]5(COC[C@@]4(C)[C@@H](OC[C@](C)(N)C(C)(C)C)[C@H](n4ncnc4-c4ccncc4)C5)C3=CC[C@@]2(C)[C@@H]1C(=O)O [IBREXAFUNGERP]
Candida albicans [1]
  MIC: 0.5 µg/mL
Nakaseomyces glabratus [2]
  MIC: 1 µg/mL (≈ 1.37 µM)
Candida albicans [3]
  Activity: -2.2 deltalog10CFU
Candida albicans [4]
  ED99: 0.84 mg/kg
[5]
  AUC/dose: 1.07 µM·kg·h/mg
Nakaseomyces glabratus [6]
  MIC50: 1 µg/mL (≈ 1.37 µM)
[7]
  half-life: 4.4 h
Pichia kudriavzevii [8]
  MIC50: 2 µg/mL (≈ 2.74 µM)
[9]
  clearance: 8 mL/min/kg
Candida albicans [10]
  Activity: -3.2 deltalog10CFU
Pichia kudriavzevii [11]
  MIC: 4 µg/mL (≈ 5.48 µM)
Aspergillus fumigatus [12]
  ED50: 4.5 mg/kg
[13]
  clearance: 14 mL/min/kg
Aspergillus fumigatus [14]
  MST: 19.2 days
Aspergillus fumigatus [15]
  survival at 3.125 mg/kg: 20%
Candida albicans [16]
  Activity: -4.6 deltalog10CFU
Candida parapsilosis [17]
  MIC50: < 0.03 µg/mL
Aspergillus fumigatus [18]
  minimal effective concentration: 0.25 µg/mL
[19]
  bioavailability: 34%
[20]
  half-life: 8.3 h
[21]
  bioavailability: 23%
Candida albicans [22]
  MIC: 0.5 µg/mL
[23]
  bioavailability: 18%
[24]
  IC50: 0.001 µg/mL
[25]
  clearance: 11 mL/min/kg
[26]
  half-life: 5.7 h
Aspergillus fumigatus [27]
  MST: 12.2 days
Candida tropicalis [28]
  MIC: 8 µg/mL (≈ 11 µM)
Candida albicans [29]
  MIC50: < 0.03 µg/mL
Candida albicans [30]
  MIC: 0.06 µg/mL (≈ 0.0822 µM)
Aspergillus fumigatus [31]
  survival at 1.56 mg/kg: 0%
Clavispora lusitaniae [32]
  MIC: 2 µg/mL (≈ 2.74 µM)
Candida parapsilosis [33]
  MIC: 0.5 µg/mL (≈ 0.685 µM)
[34]
  clearance: 4 mL/min/kg
Candida tropicalis [35]
  MIC50: 1 µg/mL (≈ 1.37 µM)
Aspergillus fumigatus [36]
  survival at 6.25 mg/kg: 90%
[37]
  AUC/dose: 0.59 µM·kg·h/mg
[38]
  AUC/dose: 0.69 µM·kg·h/mg
Candida albicans [39]
  Activity: -3.99 deltalog10CFU
Aspergillus fumigatus [40]
  survival at 12.5 mg/kg: 90%
Aspergillus fumigatus [41]
  MST: 19.4 days
Aspergillus fumigatus [42]
  ED90: 8.9 mg/kg
Candida albicans [43]
  MIC50: 0.25 µg/mL
Aspergillus fumigatus [44]
  MST: 5.1 days
Aspergillus fumigatus [45]
  minimal effective concentration: < 0.03 µg/mL
[46]
  half-life: 11.3 h
Clavispora lusitaniae [47]
  MIC50: 1 µg/mL (≈ 1.37 µM)
[48]
  bioavailability: 16%
[49]
  AUC/dose: 0.33 µM·kg·h/mg
